This is a sample that favours compounds with a hit; in the whole collection about 3.8% have one here.
RGS4 act: potentiators or activators of RGS4 | HEK293 M3R/inducible RGS4, carbachol calcium flux Fluo4; hits give low values | AID 463111 | 310,000 tested, 0.92% active | B-score at 10 µM;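 active = B-score of the integrated calcium signal more than 4 SD below the library mean, with starting fluorescence not abnormally high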;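 note: negative B-score means reduced calcium response which marks RGS4 activation or potentiation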
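test system = M3R-expressing HEK293 line, RGS4 induced by doxycycline | probe or stimulus = carbachol at ECmax as muscarinic agonist stimulus | timing = dye loading 30 min 37 °C, buffer rest 30 min RT | signal = calcium dye Fluo4 fluorescence | evaluation = B score from integrated fluorescence ratio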
MrgX1 antag: human MrgX1 receptor antagonism, primary screen | 310,000 tested, 1.3% active | Q96LB2 | AID 588676 | B-score at 10 µM | MRGX1-HEK293 calcium flux, Fluo-4, BAM8-22 antagonism; hits give low values;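 active = calcium-response B-score plate-corrected more than 3 library SD below zero, starting fluorescence within 5 deviations, no agonist response on first addition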;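 note: peak minus trough fluorescence over baseline after final BAM8-22 challenge near maximal dose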
Target sequence (Q96LB2 whole entry, looked up): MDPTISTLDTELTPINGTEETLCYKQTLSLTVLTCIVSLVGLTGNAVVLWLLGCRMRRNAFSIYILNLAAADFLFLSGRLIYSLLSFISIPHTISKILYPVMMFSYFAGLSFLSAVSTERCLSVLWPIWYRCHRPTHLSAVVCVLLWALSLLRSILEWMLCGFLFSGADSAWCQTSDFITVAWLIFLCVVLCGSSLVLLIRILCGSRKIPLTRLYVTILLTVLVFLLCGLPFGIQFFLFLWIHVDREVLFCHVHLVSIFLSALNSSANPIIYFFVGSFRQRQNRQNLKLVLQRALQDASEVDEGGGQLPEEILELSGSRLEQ
MrgX1 agonist: agonists of human MrgX1 receptor; Q96LB2; MrgX1-HEK293 cells, Fluo-4 calcium fluorescence, agonist mode; hits give high values; B-score at 10 µM; 310,000 tested, 0.44% active;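 active = calcium response B-score plate-corrected fluorescence ratio at least 3 library SD, with starting fluorescence B-score inside 5 SD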
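Material: HEK293 cells stably expressing human MrgX1 receptor | Quantity: 15,000 cells per well | Times: Cells plated overnight, dye loaded 0.5 h 37 °C, 0.5 h room temperature | Measured by: Kinetic Fluo-4 NW fluorescence of intracellular calcium | Control set: Positive and negative controls per plate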
Hep lipid drop: hepatic lipid droplet formation modulation | AML12 mouse hepatocytes, oleate lipid droplets, BODIPY imaging | inhibition, % at 6.5 µM | 240,000 tested, 0.4% active | AID 1656;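 active = lipid droplet intensity inhibited by at least 50%, with more than 500 cells counted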
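Test system: AML12 hepatocytes (mouse); reagent: oleate loading, 100 µM; dosing: one dose, 6.5 µM compound; incubation: overnight exposure; signal: fluorescence imaging, 20x objective, two fields per well; read-out basis: % inhibition of corrected integrated BODIPY droplet signal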
MrgX1 allo act: allosterically activates human MrgX1 receptor signaling | MrgX1-HEK293, Fluo-4 calcium flux, FDSS; hits give high values | B-score at 10 µM | 310,000 tested, 0.63% active;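 active = plate-corrected calcium response at least 3 library SD above typical, normal starting fluorescence, not activating the receptor alone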;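 note: compound read alongside a low EC10 to EC30 dose of BAM8-22 agonist; peak minus trough fluorescence over baseline measured at the second addition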
RGS4 inh: human RGS4 inhibition. 310,000 tested, 0.45% active. HEK293 M3R/RGS4 inducible, Fluo-4 calcium flux; hits give high values; triggered by carbachol at its EC20. P49798. B-score at 10 µM;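 active = B-score, a plate-corrected calcium signal, over three deviations above library mean, with baseline fluorescence within five deviations of library mean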;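 note: RGS4 expression induced by doxycycline in cells with stable M3 receptor; B-score is computed from the integrated fluorescence ratio over baseline after carbachol; higher B-score means a larger calcium signal and so more RGS4 inhibition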
Target sequence (P49798 whole entry, looked up): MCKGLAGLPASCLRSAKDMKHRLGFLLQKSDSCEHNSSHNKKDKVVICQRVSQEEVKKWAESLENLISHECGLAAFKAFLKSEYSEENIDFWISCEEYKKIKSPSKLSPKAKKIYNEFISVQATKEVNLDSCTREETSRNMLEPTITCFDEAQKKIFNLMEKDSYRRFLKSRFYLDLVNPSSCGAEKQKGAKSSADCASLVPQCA
MrgX1 ant reconf: reconfirmed antagonist of human MrgX1 receptor signaling; MrgX1-HEK293, BAM8-22 calcium flux, Fluo-4; hits give low values; 2,300 tested, 19% active; shares compounds with MrgX1 antag; remaining BAM8-22 calcium response % of control (hits give low values), % at 10 µM;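 active = remaining agonist calcium response no higher than 100% minus 3 SD of agonist-only control wells, with starting fluorescence near control levels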;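 note: agonist BAM8-22 given at a near maximal EC90 to ECmax level; peak minus minimum fluorescence divided by baseline after agonist addition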
HEK293 Ca flux: MrgX1 antagonist counter-screen hit in parental HEK293 cells | shares compounds with MrgX1 antag | Fluo-4 calcium fluorescence, FDSS | fluorescence ratio F(max-min)/F0 at 10 µM | 4,000 tested, 2% active | AID 624111;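 active = duplicate-averaged calcium fluorescence ratio at least three times the standard deviation of buffer wells, a nonspecific response in parental cells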
HEK293 Ca counter: MrgX1 allosteric activator counter-screen hit in parental HEK293 cells; shares compounds with MrgX1 antag; parental HEK293 calcium flux, Fluo-4 fluorescence ratio; hits give high values; fluorescence ratio F(max-min)/F0 at 10 µM; 4,000 tested, 0.4% active;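 active = calcium fluorescence ratio, averaged over duplicates, at least 3 SD of the buffer-well ratio, meaning a nonspecific response in receptor-free cells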;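 note: untransfected parental HEK293 lacking MrgX1 used as counterscreen for MrgX1 allosteric activators; fluorescence change taken during the second addition on a kinetic imager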
HEK293 Ca cntr2: activity in parental HEK293 cells lacking MrgX1 receptor. AID 624115. fluorescence ratio F(max-min)/F0 at 10 µM. 4,000 tested, 8.7% active. shares compounds with MrgX1 antag. Fluo-4 calcium fluorescence (FDSS); hits give high values;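 active = calcium fluorescence ratio at least three times the spread of buffer wells, meaning a non-specific response in parental cells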
Numbers stand for hits; i = inactive; nt = not tested or not shown.

SMILES | RGS4 act | MrgX1 antag | MrgX1 agonist | Hep lipid drop | MrgX1 allo act | RGS4 inh | MrgX1 ant reconf | HEK293 Ca flux | HEK293 Ca counter | HEK293 Ca cntr2
Cc1nn(Cc2ccc(F)cc2)c2sc(C(=O)Nc3nccs3)cc12 | i | -4.68 | i | i | i | i | i | i | i | i
CCc1nnc2sc(-c3ccc(NC(=O)c4ccco4)cc3)nn12 | i | -8.07 | i | nt | i | i | i | i | i | i
CC(C)OC(=O)/C(=C\c1ccccc1)NC(=O)c1ccccc1 | i | i | i | i | i | i | nt | nt | nt | nt
Cc1ccc2c(c1)[nH]c1c(N3CCN(Cc4ccccc4)CC3)ncnc12 | i | i | i | nt | i | i | nt | nt | nt | nt
COCc1nnc(NS(=O)(=O)c2ccc(Br)cc2)s1 | i | i | i | i | i | i | nt | nt | nt | nt
CCOc1ccc(C2=CSC3=NCCN23)cc1Cl | i | i | i | i | i | i | nt | nt | nt | nt
COCCn1nnnc1C(c1ccc(OC)cc1)N1CCN(c2ccccc2F)CC1 (stereo not drawn) | i | -5.71 | i | i | i | i | i | i | i | i
Cc1cc(C)c(C(=O)N2CCCC(N3CCN(c4ccc(F)cc4)CC3)C2)o1 (stereo not drawn) | i | i | i | i | i | i | nt | nt | nt | nt
CC1Cc2ccccc2N1C(=O)CSc1nc2cc3c(cc2cc1C#N)OCO3 (stereo not drawn) | nt | -8.5 | i | nt | i | nt | i | i | i | i
CC(=O)N1CCn2c3ccc(C)cc3c3cccc1c32 | i | i | i | i | i | i | nt | nt | nt | nt
COc1ccc(CN2CN=C(Nc3nc4ccccc4s3)NC2)cc1 | i | -7.47 | i | nt | i | i | 57.0% | i | i | i
CC(=O)NCCc1nc2cc(NC(=O)COc3ccc(C)cc3)ccc2n1C | i | -6.7 | i | i | i | i | i | i | i | i
COc1ccc(C2(CNC(=O)c3ccccc3[N+](=O)[O-])CCOCC2)cc1 | i | i | i | i | i | i | nt | nt | nt | nt
c1ccc(CN2CCN(c3ncnc4c3[nH]c3ccccc34)CC2)cc1 | i | -6.1 | i | nt | i | i | 53% | i | i | i
COC(=O)NC1CSCC1OC(=O)CN1C(=O)c2ccccc2C1=O (stereo not drawn) | i | i | i | i | i | i | nt | nt | nt | nt
Cc1onc(-c2c(Cl)cccc2Cl)c1C(=O)Nc1ccc(N2CCOCC2)cc1 | i | i | i | i | i | i | nt | nt | nt | nt
CCOC(=O)c1sc(=NC(=O)CCS(=O)(=O)c2ccccc2)n(C)c1C | i | -5.7 | i | i | i | i | i | i | i | i
Cc1ccn2c(CNCCn3cccn3)c(C(=O)N3CCCCCC3)nc2c1 | i | -7.47 | i | i | i | i | i | i | i | i
Cc1ccc(NC(=O)CSc2nnc(-c3ccncc3)o2)cc1C | i | i | i | i | i | i | nt | nt | nt | nt
COc1ccc(CCNc2nc(N3CCOCC3)nc(N3CCOCC3)n2)cc1OC | i | -5.9 | i | i | i | i | i | i | i | i
CCc1ccc(NC(=O)CCc2ccc(CC)o2)cc1 | i | i | i | i | i | i | nt | nt | nt | nt
O=C(C[n+]1cc(-c2ccc(Cl)cc2)n2c1CCC2)Nc1nc(-c2ccccc2)cs1 | i | i | i | i | i | i | nt | nt | nt | nt
CN(C)C(/C=C/Nc1ccc(F)cc1)=C(C#N)C#N | i | i | i | nt | i | i | nt | nt | nt | nt
Cc1noc(C)c1S(=O)(=O)NCc1ccc2c(c1)OCO2 | i | i | i | nt | i | i | nt | nt | nt | nt
CC(Oc1ccc(F)cc1)C(=O)N(CCC1=CCCCC1)c1c(N)n(Cc2ccccc2)c(=O)[nH]c1=O (stereo not drawn) | i | i | i | nt | i | i | nt | nt | nt | nt
SMILES | RGS4 act | MrgX1 antag | MrgX1 agonist | Hep lipid drop | MrgX1 allo act | RGS4 inh | MrgX1 ant reconf | HEK293 Ca flux | HEK293 Ca counter | HEK293 Ca cntr2
CCN1CCN(C(=O)C2CC(=O)N(c3ccc(Cl)cc3)C2)CC1 (stereo not drawn) | i | i | i | i | i | i | nt | nt | nt | nt
Cc1nn(CCc2nn[nH]n2)c2nc(-c3ccc(C4CCCCC4)cc3)cc(C(F)(F)F)c12 | -8.53 | -21.3 | i | i | i | i | 2.0% | i | i | 83.6
Cc1ccc(S(=O)(=O)Nc2cccc(C(=O)NCC(C)(C)N3CCOCC3)c2)cc1F | i | i | i | nt | i | i | nt | nt | nt | nt
COc1ccc(OC)c2sc(NC(=O)c3ccc(Cl)s3)nc12 | i | -5.04 | i | nt | i | i | i | i | i | i
O=C(Nc1cccc(O)c1)c1cc(S(=O)(=O)N2CCCC2)ccc1Cl | i | -5.11 | i | i | i | i | i | i | i | i
Cc1ccc(C)c(NS(=O)(=O)c2cc(C(=O)N3CCc4ccccc4C3)ccc2Cl)c1 | i | i | i | nt | i | i | nt | nt | nt | nt
Cc1nc2nc(-c3ccco3)[nH]n2c(=O)c1C | i | -11.7 | i | i | i | i | i | i | i | i
O=C(CCc1nc2ccccc2c(=O)[nH]1)Nc1nc(-c2cccs2)cs1 | i | i | i | nt | i | i | nt | nt | nt | nt
Cc1csc(NC(=O)c2ccc(Cn3nc(C)c(Br)c3C)o2)n1 | i | -4.78 | i | i | i | i | 74.0% | i | i | i
COc1ccc(-n2ncc3c2CC(C)(C)CC3NC(=O)c2ocnc2C)cc1 (stereo not drawn) | i | i | i | i | i | i | nt | nt | nt | nt
CCOc1c2ccoc2nc2c(OC)c(OC)ccc12 | i | -5.68 | i | i | i | i | i | i | i | i
COc1ccc(CN2CCN(CCc3ccccc3)C(CCO)C2)cc1Cn1cncn1 (stereo not drawn) | i | i | i | i | i | i | nt | nt | nt | nt
COc1cccc(CN2CC(C(=O)NCCc3ccc(C)s3)CCC2=O)c1 (stereo not drawn) | i | i | i | i | i | i | nt | nt | nt | nt
Cc1nc2ccc(NC(=O)COc3ccccc3F)cc2s1 | i | -5.8 | i | i | i | i | 80% | i | i | i
Cc1[nH]c(C)c(S(=O)(=O)N2CCN(c3ccccc3F)CC2)c1C(=O)N1CCCCC1 | i | i | i | i | i | i | nt | nt | nt | nt
Cc1ccc2[nH]c3c(N4CCN(Cc5ccccc5)CC4)ncnc3c2c1 | i | -6.2 | i | i | i | i | 65% | i | i | i
COCCNC(=O)CN(C(=O)Cn1nnc2ccccc21)c1ccc(C)c(F)c1 | i | i | i | i | i | i | nt | nt | nt | nt
Cc1nnc(SCC(=O)Nc2cc(C(C)(C)C)nn2-c2ccccc2)s1 | i | i | i | i | i | i | nt | nt | nt | nt
CCN1CCN(C(=O)CN(c2cc(OC)ccc2OC)S(C)(=O)=O)CC1 | i | i | i | i | i | i | nt | nt | nt | nt
CN(CC(=O)Nc1c(Cl)cccc1Cl)C(=O)c1ccc2nc[nH]c2c1 | i | -7.14 | i | nt | i | i | 73.5% | i | i | i
CCOc1cc(/C=C2\C(=N)N3N=C(S(=O)(=O)CC)SC3=NC2=O)ccc1OC(=O)c1ccco1 | i | i | i | i | i | i | nt | nt | nt | nt
CCOC(=O)c1cnc(-n2nc(C)cc2C)nc1NC1CCCC1 | i | -4.7 | i | i | i | i | i | i | i | i
CCOC(=O)N1CCN(C(=O)CN(Cc2ccc(Cl)cc2)S(C)(=O)=O)CC1 | i | -6.23 | i | i | i | i | i | i | i | i

Screens (PubChem)
